KDM4C inh – KDM4C (human) demethylase inhibition. Q9H3R0. GST-KDM4C 2-372, H3K9me3 peptide, LANCE TR-FRET. inhibition, % at 12.5 µM. 96,000 tested, 0.15% active. AID 720574;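 active = mean replicate inhibition above about 25%, with at least 55% of replicates also reaching it, limit read from the data, passing the limit was not always enough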
Target sequence (Q9H3R0 2-372 limits assumed): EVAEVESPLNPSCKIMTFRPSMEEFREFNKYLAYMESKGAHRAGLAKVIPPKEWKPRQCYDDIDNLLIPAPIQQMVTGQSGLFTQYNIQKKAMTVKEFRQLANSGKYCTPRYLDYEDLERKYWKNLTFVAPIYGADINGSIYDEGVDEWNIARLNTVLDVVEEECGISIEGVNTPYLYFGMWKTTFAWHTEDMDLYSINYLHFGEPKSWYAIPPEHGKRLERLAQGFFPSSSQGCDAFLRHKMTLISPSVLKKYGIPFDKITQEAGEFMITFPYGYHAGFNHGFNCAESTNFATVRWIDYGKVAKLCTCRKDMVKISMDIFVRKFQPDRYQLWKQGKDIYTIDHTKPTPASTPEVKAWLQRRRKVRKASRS
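Test system: N-terminal GST-fused human GASC-1 (KDM4C) fragment, residues 2-372; quantity: GASC-1 enzyme at 10 nM final in reaction; dosing: single dose; schedule: 30 min demethylation and 1 h detection at room temperature; signal: LANCE TR-FRET, excitation 340 nm, emissions 618 and 671 nm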
IDH1 mut inh – blocks human IDH1 R132H reductase activity | O75874 | AID 624101 | inhibition, % at 10 µM | 70,000 tested, 0.18% active | diaphorase/resazurin fluorescence, 60 min; in the data active = inhibition above about 34%;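 note: 0% = DMSO and 100% = no enzyme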
T cruzi growth-1 – inhibitors of T. cruzi proliferation. T. cruzi beta-gal in NIH3T3, GalScreen luminescence, 90 h. inhibition, % at 8.34 µM. 77,000 tested, 5.9% active. AID 624255;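 active = mean inhibition above about 93%, with at least 55% of replicates each passing it, limit read from the data, passing the limit was not always enough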
T cruzi growth-2 – inhibitors of T. cruzi proliferation; T. cruzi beta-gal in NIH3T3, GalScreen luminescence, 90 h; 5,600 tested, 72% active; inhibition, % at 8.35 µM; shares compounds with T cruzi growth-1;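 active = mean replicate inhibition above about 95% and at least 55% of replicates individually reaching it, limit read from the data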
T cruzi growth-3 – inhibitors of T. cruzi proliferation | AID 651740 | 5,600 tested, 21% active | T. cruzi beta-gal in NIH3T3, GalScreen luminescence, 90 h | shares compounds with T cruzi growth-1 | inhibition, % at 2.09 µM;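 active = mean inhibition above about 95%, with at least 55% of replicates also reaching it, limit read from the data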;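 note: plate controls were neutral control median for no effect and positive control median for full effect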
NIH3T3 tox – kills mouse NIH/3T3 fibroblasts; shares compounds with T cruzi growth-1; NIH/3T3 viability, CellTiter-Glo ATP luminescence, 90 h; cytotoxicity (signal decrease), % at 8.35 µM; 5,600 tested, 14% active;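 active = mean signal decrease across replicates above about 35% based on untreated-well scatter, with enough replicates individually passing, limit read from the data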;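 note: 0% = median of neutral control wells and 100% = median of positive control wells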
3T3 cytotox 2 – NIH/3T3 (mouse) viability loss | inhibition, % at 24.9 µM | AID 651744 | NIH/3T3 viability, CellTiter-Glo ATP luminescence, 90 h | 5,600 tested, 56% active | shares compounds with T cruzi growth-1;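 active = mean loss of cell viability signal at or above a set limit, and enough replicates individually reaching it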;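 note: 0% = median of neutral control wells and 100% = median of positive control wells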
Active calls of the source: *. This is one part of a sample in which hits are shown more often than they occur.

Screening CC(=O)c1cccc(N(CC(=O)Nc2ccccc2C)S(C)(=O)=O)c1 returned IDH1 mut inh 0.5.
`Cc1ccc(S(=O)(=O)N(C)CCCc2nc3ccccc3[nH]2)cc1` gave IDH1 mut inh -0.1.
CO[C@@H]1CN(C)C(=O)c2ccc(NS(=O)(=O)c3cccc(Cl)c3)cc2OC[C@@H](C)NC[C@H]1C was read as KDM4C inh 0.9, IDH1 mut inh 0.0 and T cruzi growth-1 13.7.
C[C@H](CO)N1C[C@H](C)[C@@H](CN(C)C(=O)CN2CCOCC2)Oc2ncc(-c3cncnc3)cc2C1=O was read as KDM4C inh 1.2, IDH1 mut inh -1.5, T cruzi growth-1 inconclusive, T cruzi growth-2 -8.0, T cruzi growth-3 13.7, NIH3T3 tox -1.6 and 3T3 cytotox 2 -4.2.
For Cc1cccc(C)c1NC(=O)CC(C(=O)O)N(C)C (stereo unspecified) the results were IDH1 mut inh -0.3.
COc1ccc(C#Cc2ccc([C@@H]3[C@H]4CN(C(=O)c5ccncc5)CCCCN4[C@H]3CO)cc2)cc1 was read as KDM4C inh -1.4 and T cruzi growth-1 89.2.
Screening C[C@@H]1CCCCO[C@@H](CN(C)Cc2ccc(C(F)(F)F)cc2)[C@H](C)CN([C@@H](C)CO)C(=O)c2cc(NS(=O)(=O)c3cccs3)ccc2O1 returned KDM4C inh -0.2, T cruzi growth-1 112.5*, T cruzi growth-2 103.0*, T cruzi growth-3 99.1*, NIH3T3 tox inconclusive and 3T3 cytotox 2 105.6*.
Screening CCC(=O)N1CCCCN2[C@H](CO)[C@H](c3ccc(-c4ccc(F)cc4)cc3)[C@@H]2C1 returned KDM4C inh -0.3, T cruzi growth-1 105.8*, T cruzi growth-2 78.1, T cruzi growth-3 -14.4, NIH3T3 tox 26.0 and 3T3 cytotox 2 53.5*.
Cc1ccc(S(=O)(=O)Nc2ccc3c(c2)CC(=O)N([C@@H](C)CO)C[C@@H](C)[C@H](CN(C)Cc2ccc4c(c2)OCO4)O3)cc1 was read as KDM4C inh 4.3, IDH1 mut inh 0.1, T cruzi growth-1 99.2*, T cruzi growth-2 103.5*, T cruzi growth-3 inconclusive, NIH3T3 tox 9.0 and 3T3 cytotox 2 inconclusive.
`C[C@H]1CN([C@@H](C)CO)C(=O)Cc2cc(NC(=O)Nc3cccc4ccccc34)ccc2O[C@H]1CN(C)Cc1ccc(-c2ccccc2)cc1` gave KDM4C inh -2.9, IDH1 mut inh -0.2 and T cruzi growth-1 86.9.
Screening O=C(c1ccccn1)N1CC[C@@H]2[C@H](CO)Nc3ccc(-c4ccc(F)cc4)cc3[C@@H]21 returned KDM4C inh 2.1.
O=[N+]([O-])c1ccccc1S(=O)(=O)N1CCN(S(=O)(=O)Cc2ccccc2)CC1 was read as IDH1 mut inh -0.5.
Screening CC(C)C#Cc1ccc2c(c1)O[C@H](CN(C)C(=O)C1CCC1)[C@@H](C)CN([C@H](C)CO)S2(=O)=O returned KDM4C inh -1.4, IDH1 mut inh -4.6, T cruzi growth-1 112.8*, T cruzi growth-2 98.3*, T cruzi growth-3 75.3, NIH3T3 tox 23.7 and 3T3 cytotox 2 28.2*.
Screening S=C(Nc1cccc(Cl)c1)Nc1cc(-c2ccc(Cl)cc2)[nH]n1 returned IDH1 mut inh 3.6.
COc1ccc(CN(C)C[C@H]2Oc3ccc(NC(=O)C4CC4)cc3CC(=O)N([C@@H](C)CO)C[C@@H]2C)cc1 was read as KDM4C inh 0.1, IDH1 mut inh 1.6 and T cruzi growth-1 62.2.
Screening Cc1cccc(-c2ccc([C@H]3[C@H](CO)N4CCCCN(C(=O)c5cccnc5)C[C@@H]34)cc2)c1 returned KDM4C inh -1.0, T cruzi growth-1 115.7*, T cruzi growth-2 102.0*, T cruzi growth-3 41.8, NIH3T3 tox 38.8* and 3T3 cytotox 2 32.0*.
For C[C@@H]1CCCCO[C@H](CN(C)C(=O)Nc2ccc(C(F)(F)F)cc2)[C@@H](C)CN([C@H](C)CO)C(=O)c2cc(NC(=O)c3ccncc3)ccc2O1 the results were T cruzi growth-1 46.3.
For O=C(NC1CCCC1)N1CCCCN2[C@H](CO)[C@@H](c3ccc(-c4ccccc4)cc3)[C@H]2C1 the results were KDM4C inh -2.6 and T cruzi growth-1 61.2.
`CN1C(=O)c2cc(NC(=O)c3ccc(F)c(F)c3)ccc2OC[C@@H]2O[C@@H](CC(=O)N[C@H]3CCN(Cc4ccccc4)C3)CC[C@@H]21` gave KDM4C inh -1.1, T cruzi growth-1 100.8*, T cruzi growth-2 105.6*, T cruzi growth-3 67.9, NIH3T3 tox 2.7 and 3T3 cytotox 2 10.0.
`CCCNC(=O)N1[C@H](CO)[C@@H](c2ccccc2)[C@H]1CNC(=O)c1cccc(F)c1` gave KDM4C inh -4.1 and T cruzi growth-1 -15.5.
`C[C@H]1CN([C@@H](C)CO)C(=O)Cc2cc(NC(=O)c3ccncc3)ccc2O[C@@H]1CN(C)Cc1ccc(-c2ccccc2)cc1` gave KDM4C inh 0.1, IDH1 mut inh 1.1 and T cruzi growth-1 80.9.
COc1ccc(NC(=O)Nc2ccc3c(c2)C(=O)N([C@@H](C)CO)C[C@@H](C)[C@@H](CN(C)S(=O)(=O)c2ccc(Cl)cc2)OCCCC[C@@H](C)O3)cc1 was read as KDM4C inh 0.1, T cruzi growth-1 121.0*, T cruzi growth-2 104.9*, T cruzi growth-3 46.6, NIH3T3 tox 3.9 and 3T3 cytotox 2 -5.1.
Screening CCC(=O)N1C[C@H](C)[C@@H](OC)CN(C)C(=O)c2ccc(NC(=O)c3ccccc3)cc2OC[C@@H]1C returned KDM4C inh -0.3, IDH1 mut inh 0.0, T cruzi growth-1 107.6*, T cruzi growth-2 8.4, T cruzi growth-3 -2.5, NIH3T3 tox 17.8 and 3T3 cytotox 2 6.3.
For Cc1cc(OCC(=O)Nc2ncn[nH]2)c(C)cc1Br the results were IDH1 mut inh 0.5.
For COc1ccc(NC(=O)Nc2ccc3c(c2)C(=O)N([C@H](C)CO)C[C@@H](C)[C@H](CN(C)Cc2ccc(C(F)(F)F)cc2)O3)cc1 the results were KDM4C inh 10.9, IDH1 mut inh -1.1 and T cruzi growth-1 -11.2.

Compound activity deposited in PubChem by Broad Institute.
